Measurements as given in ChEMBL document CHEMBL5131497, “Design, Synthesis, and Characterization of TNP-2198, a Dual-Targeted Rifamycin-Nitroimidazole Conjugate with Potent Activity against Microaerophilic and Anaerobic Bacterial Pathogens” (J Med Chem, 2022).
Values after ≈ are worked out from the molar mass of the structure shown.

Tests used:
Fannyhessea vaginae = assay: Antibacterial activity against Atopobium vaginae BAA-55; format: functional
Clostridioides difficile [1] = assay: Antibacterial activity against fluoroquinolone-resistant Clostridioides difficile CB1941 harboring gyrAD71Y/T82A mutant at 1:1 compound to rifampicin molar ratio measured after 3 days in presence of rifampicin; format: functional; settings: CB1941, 72 h, time 3 day
Clostridioides difficile [2] = assay: Antibacterial activity against rifampicin/fluoroquinolone-resistant Clostridioides difficile CB1940 harboring rpoBQ489K/gyrAA118S mutant at 1:1 compound to rifampicin molar ratio measured after 3 days in presence of rifampicin; format: functional; settings: CB1940, 72 h, time 3 day
Helicobacter pylori [3] = assay: Antibacterial activity against Helicobacter pylori clinical isolate China; format: functional
Helicobacter pylori [4] = assay: Antibacterial activity against rifampicin resistant Helicobacter pylori harboring rpoBL525I/D530N mutant; format: functional
Bacteroides uniformis = assay: Antibacterial activity against Bacteroides uniformis MMX 1277; format: functional
Helicobacter pylori [5] = assay: Antibacterial activity against metronidazole/rifampicin-resistant Helicobacter pylori CB1893 harboring rpoBL525I/D530N/rdxAR16S mutant at 1:1 compound to rifampicin molar ratio measured after 5 days in presence of rifampicin by agar dilution method; format: functional; settings: CB1893, 120 h, time 5 day
Outline: (§1)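 Agar dilution MIC per CLSI. Resistant derivatives of wild-type ATCC 700392 carrying defined rpoB/rdxA mutations. Test agent combined 1:1 molar with the partner drug. Agents prepared from 100× stocks and serially 2-fold diluted into Mueller–Hinton agar containing 5% v/v aged (≥2 weeks) sheep blood. Plates incubated 5 days at 35 °C under a microaerobic atmosphere from a gas-generating system.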

Helicobacter pylori [6] = assay: Antibacterial activity against Helicobacter pylori clinical isolate USA; format: functional
Fusobacterium nucleatum = assay: Antibacterial activity against Fusobacterium nucleatum ATCC 10953; format: functional
Syrian golden hamster [7] = assay: Antibacterial activity against Clostridioides difficile UNT-103-1 infected in Syrian hamster assessed as mortality at 100 mg/kg, po administered once a daily for 5 days after 18 hrs post 10 mg/kg clindamycin treatment and measured upto 21 days; format: functional, Mesocricetus auratus; settings: time <= 21 day
Outline: (§2)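 Male Golden Syrian hamsters (80-90 g), housed singly, were gavaged with C. difficile UNT103-1 grown in sporulation medium broth and diluted to OD600 1 in prereduced broth. […] From 18 h later, drug or vehicle was given by oral gavage once daily for 5 days. Survival was recorded through day 21.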

Clostridioides difficile [8] = assay: Antibacterial activity against fluoroquinolone-resistant Clostridioides difficile CB1939 at 1:1 compound to rifampicin molar ratio measured after 3 days in presence of rifampicin; format: functional; settings: CB1939, 72 h, time 3 day
Helicobacter pylori [9] = assay: Antibacterial activity against metronidazole/rifampicin-resistant Helicobacter pylori CB1771 harboring rpoBL525I/D530N/rdxAE75stop mutant measured after 5 days by agar dilution method; format: functional; settings: CB1771, 120 h, time 5 day
Outline: (§3)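 Agar dilution per CLSI. Wild-type ATCC 700392 (CB1531) and its derivatives carry defined resistance determinants. Drugs, alone or in 1:1 molar mixtures, were diluted 2-fold from 100× stocks into Mueller–Hinton agar with aged (≥2 weeks) sheep blood (5% v/v). MIC read after 5 days at 35 °C under microaerobic conditions from a campylobacter gas-generating system.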

Helicobacter pylori [10] = assay: Antibacterial activity against metronidazole/rifampicin-resistant Helicobacter pylori CB1771 harboring rpoBL525I/D530N/rdxAE75stop mutant at 1:1 compound to rifampicin molar ratio measured after 5 days in presence of rifampicin by agar dilution method; format: functional; settings: CB1771, 120 h, time 5 day; outline: as §1
[11] = tested on: Porphyromonas asaccharolytica; assay: Antibacterial activity against metronidazole-resistant Prevotella asaccharolytica MMX 3552; format: functional
Gardnerella vaginalis [12] = assay: Antibacterial activity against Gardnerella vaginalis clinical isolate China; format: functional
Gardnerella vaginalis [13] = assay: Antibacterial activity against Gardnerella vaginalis ATCC 14018; format: functional
Veillonella parvula = assay: Antibacterial activity against Veillonella parvula ATCC 17745 MMX 1272; format: functional
Actinomyces naeslundii = assay: Antibacterial activity against Actinomyces naeslundii ATCC 1210; format: functional
Clostridioides difficile [14] = assay: Antibacterial activity against rifampicin-resistant Clostridioides difficile harboring rpoBQ489K mutant; format: functional
Phocaeicola vulgatus = assay: Antibacterial activity against metronidazole-resistant Bacteroides vulgatus 3490; format: functional
Clostridioides difficile [15] = assay: Antibacterial activity against rifampicin/fluoroquinolone-resistant Clostridioides difficile CB1942 harboring rpoBQ489K/gyrAD71Y/T82A mutant at 1:1 compound to rifampicin molar ratio measured after 3 days in presence of rifampicin; format: functional; settings: CB1942, 72 h, time 3 day
Clostridioides difficile [16] = assay: Antibacterial activity against Clostridioides difficile clinical isolate USA; format: functional
Helicobacter pylori [17] = assay: Antibacterial activity against metronidazole-resistant Helicobacter pylori CB1573 harboring rdxAR16S mutant measured after 5 days by agar dilution method; format: functional; settings: CB1573, 120 h, time 5 day; outline: as §3
Clostridioides difficile [18] = assay: Antibacterial activity against rifampicin-resistant Clostridioides difficile CB1934 harboring rpoBQ489K mutant at 1:1 compound to rifampicin molar ratio measured after 3 days in presence of rifampicin; format: functional; settings: CB1934, 72 h, time 3 day
Gardnerella vaginalis [19] = assay: Antibacterial activity against Gardnerella vaginalis clinical isolate USA; format: functional
Helicobacter pylori [20] = assay: Antibacterial activity against Helicobacter pylori ATCC 700392 at 1:1 compound to rifampicin molar ratio measured after 5 days in presence of rifampicin by agar dilution method; format: functional; settings: ATCC 700392, 120 h, time 5 day
Outline: (§4)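 Agar dilution per CLSI: two-fold serial dilutions from 100× stocks in Mueller–Hinton agar with aged (≥2 weeks) sheep blood (5% v/v). Strains were wild-type ATCC 700392 (CB1531) and derived mutants carrying defined resistance determinants. MIC was read after 5 days at 35 °C under microaerobic conditions from a campylobacter gas-generating system. Routine culture was on TSA with 5% sheep blood.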

Bacteroides fragilis = assay: Antibacterial activity against metronidazole-resistant Bacteroides fragilis MMX 3387; format: functional
Gardnerella vaginalis [21] = assay: Antibacterial activity against Gardnerella vaginalis ATCC 49145; format: functional
Helicobacter pylori [22] = assay: Antibacterial activity against rifampicin-resistant Helicobacter pylori CB1614 harboring rpoBL525I/D530N at 1:1 compound to rifampicin molar ratio measured after 5 days in presence of rifampicin by agar dilution method; format: functional; settings: CB1614, 120 h, time 5 day; outline: as §3
Staphylococcus aureus = assay: Antibacterial activity against Staphylococcus aureus ATCC 29213; format: functional
Peptostreptococcus sp. = assay: Antibacterial activity against Peptostreptococcus magnus ATCC 14956; format: functional
Clostridium sporogenes = assay: Antibacterial activity against Clostridium sporogenes ATCC 19404; format: functional
Helicobacter pylori [23] = assay: Antibacterial activity against metronidazole-resistant Helicobacter pylori CB1573 harboring rdxAR16S mutant at 1:1 compound to rifabutin molar ratio measured after 5 days in presence of rifabutin by agar dilution method; format: functional; settings: CB1573, 120 h, time 5 day; outline: as §3
Helicobacter pylori [24] = assay: Antibacterial activity against Helicobacter pylori ATCC 700392 at 1:1 compound to rifabutin molar ratio measured after 5 days in presence of rifabutin by agar dilution method; format: functional; settings: ATCC 700392, 120 h, time 5 day
Outline: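 Agar dilution per CLSI. Wild-type H. pylori ATCC 700392 (CB1531). Drugs prepared from 100× stocks as 2-fold dilutions in Mueller–Hinton agar with aged (≥2 weeks) sheep blood (5% v/v). Combinations were at 1:1 molar ratio. MIC read after 5 days at 35 °C under microaerobic atmosphere from a campylobacter gas-generating system.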

Clostridioides difficile [25] = assay: Antibacterial activity against Clostridioides difficile clinical isolate China; format: functional
Helicobacter pylori [26] = assay: Antibacterial activity against metronidazole/rifampicin-resistant Helicobacter pylori CB1893 harboring rpoBL525I/D530N/rdxAR16S mutant measured after 5 days by agar dilution method; format: functional; settings: CB1893, 120 h, time 5 day; outline: as §3
Clostridioides difficile [27] = assay: Antibacterial activity against Clostridioides difficile CB1921 ATCC BAA1382 at 1:1 compound to rifampicin molar ratio measured after 3 days in presence of rifampicin; format: functional; settings: CB1921 ATCC BAA1382, 72 h, time 3 day
Helicobacter pylori [28] = assay: Antibacterial activity against rifampicin-resistant Helicobacter pylori CB1903 harboring rpoBD530V mutant at 1:1 compound to rifabutin molar ratio measured after 5 days in presence of rifabutin by agar dilution method; format: functional; settings: CB1903, 120 h, time 5 day; outline: as §4
Campylobacter gracilis = assay: Antibacterial activity against Bacteroides gracilis ATCC 33236 MMX 1270; format: functional
Helicobacter pylori [29] = assay: Antibacterial activity against rifampicin-resistant Helicobacter pylori CB1902 harboring rpoBV149F mutant at 1:1 compound to rifampicin molar ratio measured after 5 days in presence of rifampicin by agar dilution method; format: functional; settings: CB1902, 120 h, time 5 day; outline: as §3
Syrian golden hamster [30] = assay: Antibacterial activity against Clostridioides difficile UNT-103-1 infected in Syrian hamster assessed as mortality at 20 mg/kg, po administered once a daily for 5 days after 18 hrs post 10 mg/kg clindamycin treatment and measured upto 21 days; format: functional, Mesocricetus auratus; settings: time <= 21 day; outline: as §2

With `Cc1ncc([N+](=O)[O-])n1CCO` [METRONIDAZOLE] the MIC (Fannyhessea vaginae) was 128 µg/mL (≈ 748 µM), the MIC (Clostridioides difficile [1]) was at most 0.03 µg/mL and the MIC (Clostridioides difficile [2]) was 2 µg/mL. The MIC (Helicobacter pylori [3]) was at least 0.25 µg/mL, the MIC90 (Helicobacter pylori [3]) was at least 16 µg/mL and the MIC (Helicobacter pylori [4]) was over 32 µg/mL. The MIC (Bacteroides uniformis) was over 256 µg/mL, the MIC (Helicobacter pylori [5]) was over 32 µg/mL and the MIC90 (Helicobacter pylori [6]) was 128 µg/mL (≈ 748 µM). The MIC (Fusobacterium nucleatum) was 0.06 µg/mL (≈ 0.351 µM), the Activity (Syrian golden hamster [7]) was 100% and the MIC (Clostridioides difficile [8]) was at most 0.03 µg/mL. It also gave an MIC (Helicobacter pylori [9]) of 32 µg/mL (≈ 187 µM), an MIC (Helicobacter pylori [10]) of over 32 µg/mL and an MIC [11] of 1 µg/mL (≈ 5.84 µM). It also gave an MIC (Gardnerella vaginalis [12]) of at least 16 µg/mL, an MIC90 (Gardnerella vaginalis [12]) of at least 32 µg/mL and an MIC (Gardnerella vaginalis [13]) of 4 µg/mL (≈ 23.4 µM). The MIC (Veillonella parvula) was 2 µg/mL (≈ 11.7 µM), the MIC (Actinomyces naeslundii) was 256 µg/mL (≈ 1500 µM) and the MIC (Clostridioides difficile [14]) was over 8 µg/mL. For the same molecule, the MIC (Phocaeicola vulgatus) was 128 µg/mL (≈ 748 µM), the MIC (Clostridioides difficile [15]) was 2 µg/mL and the MIC (Clostridioides difficile [16]) was 0.12 µg/mL (≈ 0.701 µM). The MIC (Helicobacter pylori [17]) was 32 µg/mL (≈ 187 µM), the MIC (Clostridioides difficile [18]) was 2 µg/mL and the MIC (Gardnerella vaginalis [19]) was at least 2 µg/mL. It also gave an MIC90 (Gardnerella vaginalis [19]) of 64 µg/mL (≈ 374 µM), an MIC (Helicobacter pylori [20]) of 0.5 µg/mL and an MIC (Bacteroides fragilis) of over 256 µg/mL. The MIC (Gardnerella vaginalis [21]) was 4 µg/mL (≈ 23.4 µM), the MIC (Helicobacter pylori [22]) was 8 µg/mL and the MIC (Staphylococcus aureus) was over 32 µg/mL. For the same molecule, the MIC (Peptostreptococcus sp.) was 1 µg/mL (≈ 5.84 µM), the MIC (Clostridium sporogenes) was 0.06 µg/mL (≈ 0.351 µM) and the MIC (Helicobacter pylori [23]) was at most 0.002 µg/mL. The MIC (Helicobacter pylori [24]) was at most 0.002 µg/mL, the MIC (Clostridioides difficile [25]) was at most 0.06 µg/mL and the MIC90 (Clostridioides difficile [25]) was 0.125 µg/mL (≈ 0.73 µM). It also gave an MIC (Helicobacter pylori [26]) of 32 µg/mL (≈ 187 µM), an MIC (Clostridioides difficile [27]) of at most 0.03 µg/mL and an MIC (Helicobacter pylori [28]) of 1 µg/mL. It also gave an MIC (Campylobacter gracilis) of over 256 µg/mL and an MIC (Helicobacter pylori [29]) of 8 µg/mL.
Molecule `CN[C@H](CC(C)C)C(=O)N[C@H]1C(=O)N[C@@H](CC(N)=O)C(=O)N[C@H]2C(=O)N[C@H]3C(=O)N[C@H](C(=O)N[C@H](C(=O)O)c4cc(O)cc(O)c4-c4cc3ccc4O)[C@H](O)c3ccc(c(Cl)c3)Oc3cc2cc(c3O[C@@H]2O[C@H](CO)[C@@H](O)[C@H](O)[C@H]2O[C@H]2C[C@](C)(N)[C@H](O)[C@H](C)O2)Oc2ccc(cc2Cl)[C@H]1O` [VANCOMYCIN] has an Activity (Syrian golden hamster [30]) of 80%.
